Laboratory results as given in ChEMBL document CHEMBL4393705, “New chalcone-sulfonamide hybrids exhibiting anticancer and antituberculosis activity” (Eur J Med Chem, 2019).
Values after ≈ are worked out from the molar mass of the structure shown.

Columns and labels:
Format in all cases: functional
SK-OV-3 = assay: Anticancer activity against human SKOV3 cells assessed as cell growth inhibition measured after 48 hrs by SRB assay; details: SK-OV-3, 48 h
Summary of the method: (§1)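 NCI 60-cell screen, five-dose mode at 100, 10, 1.0, 0.1 and 0.01 µM. Cells grown in RPMI-1640 with 5% FBS and 2 mM L-glutamine, seeded and held 24 h at 37°C, 5% CO2, then exposed for 48 h. Fixed with cold TCA (10% final), stained with 0.4% SRB and read at 515 nm. Time-zero plates were used. GI50 is the concentration giving 50% lower net protein increase than control.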

HL-60 = assay: Anticancer activity against human HL60 cells assessed as cell growth inhibition measured after 48 hrs by SRB assay; details: HL-60, 48 h
Summary of the method: (§2)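 NCI-60 five-dose screen at 100, 10, 1.0, 0.1 and 0.01 µM final. Cells in RPMI-1640 with 5% FBS and 2 mM glutamine were seeded 24 h ahead at 37°C, 5% CO2. Compound exposure was 48 h, followed by TCA fixation and SRB staining, read at 515 nm. GI50 is the concentration giving 50% lower net protein increase than control, using time-zero plates.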

SR = assay: Anticancer activity against human SR cells assessed as cell growth inhibition measured after 48 hrs by SRB assay; summary of the method: as §1
EKVX = assay: Anticancer activity against human EKVX cells assessed as cell growth inhibition measured after 48 hrs by SRB assay; summary of the method: as §2
NCI-H226 = assay: Anticancer activity against human NCI-H226 cells assessed as cell growth inhibition measured after 48 hrs by SRB assay; details: NCI-H226, 48 h; summary of the method: as §2
NCI-H23 = assay: Anticancer activity against human NCI-H23 cells assessed as cell growth inhibition measured after 48 hrs by SRB assay; details: NCI-H23, 48 h; summary of the method: as §2
NCI-H522 = assay: Anticancer activity against human NCI-H522 cells assessed as cell growth inhibition measured after 48 hrs by SRB assay; details: NCI-H522, 48 h; summary of the method: as §2
COLO 205 = assay: Anticancer activity against human COLO205 cells assessed as cell growth inhibition measured after 48 hrs by SRB assay; details: COLO 205, 48 h; summary of the method: as §2
KM12 = assay: Anticancer activity against human KM12 cells assessed as cell growth inhibition measured after 48 hrs by SRB assay; details: KM12, 48 h; summary of the method: as §2
SF-295 = assay: Anticancer activity against human SF295 cells assessed as cell growth inhibition measured after 48 hrs by SRB assay; details: SF-295, 48 h; summary of the method: as §2
SF-539 = assay: Anticancer activity against human SF539 cells assessed as cell growth inhibition measured after 48 hrs by SRB assay; details: SF-539, 48 h; summary of the method: as §1
U-251 = assay: Anticancer activity against human U251 cells assessed as cell growth inhibition measured after 48 hrs by SRB assay; details: U-251, 48 h; summary of the method: as §1
Malme-3M = assay: Anticancer activity against human MALME-3M cells assessed as cell growth inhibition measured after 48 hrs by SRB assay; summary of the method: as §2
SK-MEL-28 = assay: Anticancer activity against human SK-MEL-28 cells assessed as cell growth inhibition measured after 48 hrs by SRB assay; details: SK-MEL-28, 48 h; summary of the method: as §1
UACC-257 = assay: Anticancer activity against human UACC257 cells assessed as cell growth inhibition measured after 48 hrs by SRB assay; details: UACC-257, 48 h; summary of the method: as §1
UACC-62 = assay: Anticancer activity against human UACC62 cells assessed as cell growth inhibition measured after 48 hrs by SRB assay; details: UACC-62, 48 h; summary of the method: as §1
OVCAR-4 = assay: Anticancer activity against human OVCAR4 cells assessed as cell growth inhibition measured after 48 hrs by SRB assay; details: OVCAR-4, 48 h; summary of the method: as §2
OVCAR-5 = assay: Anticancer activity against human OVCAR5 cells assessed as cell growth inhibition measured after 48 hrs by SRB assay; details: OVCAR-5, 48 h; summary of the method: as §2
NCI/ADR-RES = assay: Anticancer activity against human NCI/ADR-RES cells assessed as cell growth inhibition measured after 48 hrs by SRB assay; summary of the method: as §2
A498 = assay: Anticancer activity against human A498 cells assessed as cell growth inhibition measured after 48 hrs by SRB assay; details: A498, 48 h; summary of the method: as §2
ACHN = assay: Anticancer activity against human ACHN cells assessed as cell growth inhibition measured after 48 hrs by SRB assay; summary of the method: as §2
SN12C = assay: Anticancer activity against human SN12C cells assessed as cell growth inhibition measured after 48 hrs by SRB assay; summary of the method: as §1
TK-10 = assay: Anticancer activity against human TK10 cells assessed as cell growth inhibition measured after 48 hrs by SRB assay; details: TK-10, 48 h; summary of the method: as §1
UO-31 = assay: Anticancer activity against human UO31 cells assessed as cell growth inhibition measured after 48 hrs by SRB assay; details: UO-31, 48 h; summary of the method: as §1
DU-145 = assay: Anticancer activity against human DU145 cells assessed as cell growth inhibition measured after 48 hrs by SRB assay; details: DU-145, 48 h; summary of the method: as §2
MCF7 = assay: Anticancer activity against human MCF7 cells assessed as cell growth inhibition measured after 48 hrs by SRB assay; details: MCF7, 48 h; summary of the method: as §2
[1] = test system: Mycobacterium tuberculosis; assay: Antitubercular activity against Mycobacterium tuberculosis H37Rv ATCC27294 measured after 2-3 weeks by agar dilution SPOTi assay; details: H37Rv ATCC 27294
Summary of the method: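 Agar dilution SPOTi on Middlebrook 7H10 with 0.5% glycerol and 10% OADC. Final compound levels 50, 20, 10, 5, 2 mg/L, added from DMSO dilutions. 2 µL of a 10^6 CFU/mL inoculum from a 4-week Löwenstein-Jensen culture spotted per well, incubated 2-3 weeks at 37°C. MIC is the lowest concentration with no visible growth. Repeated on a separate day; isoniazid was the reference.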

[2] = test system: Mycolicibacterium smegmatis; assay: Antibacterial activity against Mycobacterium smegmatis MC2 155 measured after 48 hrs by agar dilution SPOTi assay; details: MC2 155, 48 h
Summary of the method: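 SPOTi agar dilution on Middlebrook 7H10 without OADC. Cells were passaged in Middlebrook 7H9 and then spotted. Compounds were tested at 100, 50, 20, 10 and 5 mg/L, with kanamycin as positive control. Plates were incubated 48 h at 37°C. MIC was taken as the lowest concentration with no visible growth.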

[3] = read-out: LC50 (the source's name)

`COc1ccc(C(=O)/C=C/c2ccc(Cl)cc2)cc1S(=O)(=O)Nc1c(N)nc(SC)[nH]c1=O` showed a GI50 (SK-OV-3) of 3.65 µM, an LC50 (concentration killing 50% of cells relative to time zero) (SK-OV-3) of 36.6 µM and a GI50 (HL-60) of 3.2 µM. The CC50 (HL-60; [3]) was > 100 µM, the GI50 (SR) was 3.57 µM and the LC50 (concentration giving 50% net cell kill) (SR) was > 100 µM. The GI50 (EKVX) was 3.94 µM, the LC50 (concentration killing 50% of cells) (EKVX) was 80.3 µM and the GI50 (NCI-H226) was 2.34 µM. It also gave a CC50 (NCI-H226; [3]) of 52.9 µM, a GI50 (NCI-H23) of 2.53 µM and an LC50 (NCI-H23) of 40.4 µM. For the same compound, the GI50 (NCI-H522) was 1.88 µM, the CC50 (NCI-H522; [3]) was 8.83 µM and the GI50 (COLO 205) was 1.76 µM. It also gave an LC50 (concentration giving 50% net cell kill) (COLO 205) of 6.68 µM, a GI50 (KM12) of 2.09 µM and an LC50 (lethal concentration, 50% net cell kill) (KM12) of 9.76 µM. For the same compound, the GI50 (SF-295) was 2.72 µM, the LC50 (SF-295) was 34.7 µM and the GI50 (SF-539) was 2.1 µM. It also gave a CC50 (SF-539; [3]) of 15.1 µM, a GI50 (U-251) of 1.58 µM and an LC50 (U-251) of 6.16 µM. The GI50 (Malme-3M) was 3.02 µM, the LC50 (Malme-3M) was 41.8 µM and the GI50 (SK-MEL-28) was 2.1 µM. The CC50 (SK-MEL-28; [3]) was 17 µM, the GI50 (UACC-257) was 8.27 µM and the CC50 (UACC-257; [3]) was 50.1 µM. It also gave a GI50 (UACC-62) of 2.33 µM, a CC50 (UACC-62; [3]) of 27.4 µM and a GI50 (OVCAR-4) of 4.5 µM. It also gave an LC50 (OVCAR-4) of 43.6 µM, a GI50 (OVCAR-5) of 2.83 µM and a CC50 (OVCAR-5; [3]) of 38.2 µM. For the same compound, the GI50 (NCI/ADR-RES) was 40.1 µM, the LC50 (NCI/ADR-RES) was > 100 µM and the GI50 (A498) was 10.6 µM. The CC50 (A498; [3]) was 47.6 µM, the GI50 (ACHN) was 3.23 µM and the CC50 (ACHN; [3]) was 36.5 µM. The GI50 (SN12C) was 3.45 µM, the LC50 (concentration giving 50% net cell kill) (SN12C) was 73.4 µM and the GI50 (TK-10) was 2.98 µM. It also gave a CC50 (TK-10; [3]) of 32.3 µM, a GI50 (UO-31) of 1.89 µM and a CC50 (UO-31; [3]) of 12.9 µM. The GI50 (DU-145) was 3.58 µM, the LC50 (DU-145) was 33.9 µM and the GI50 (MCF7) was 1.97 µM. For the same compound, the LC50 (MCF7) was > 100 µM, the MIC [1] was 20 µM (≈ 10.1 µg/mL) and the MIC [2] was > 175 µM.
